# Screening data as filed in PubChem.
# An excerpt weighted towards active compounds, which were near 1.9% of everything screened.
# HIF act = HIF pathway transcriptional activation; U2OS HRE-luciferase reporter, luminescence; normalized: DMSO 0%, desferrioxamine 100%; activation, % at 7.5 µM (by protocol); 300,000 tested, 0.32% active; AID 1910;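 active = mean activation of at least 10% of the iron chelator positive control signal, with at least half of replicates also reaching 10%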
# GAA850 FXN act = activators of GAA850 frataxin (FXN) promoter; HEK293 lucGAA850 FXN promoter luciferase reporter, 24 h; percent of 10 µM SAHA response; activation, % at 6 µM; 360,000 tested, 0.56% active; AID 540364;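 active = activation above the average of all compounds screened plus 3 SD, cutoff fixed separately per campaign, cut at about 7.5% in these data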;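 also: 0% = DMSO wells and 100% = 10 µM SAHA wells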
# Hsp70 act = Hsp70 transcriptional activation, primary screen; activation, % at 10 µM; 200,000 tested, 0.04% active; HeLa Hsp70 promoter luciferase reporter, luminescence; scaled: vehicle 0, proteasome-inhibitor control 100%;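 active = activation above the mean across all tested compounds plus 3 SD, cutoff set per campaign, cut at about 5.5% in these data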;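 also: 100% = MG132 at 30 µM as the positive control and 0% = DMSO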
# ABHD5-PLIN5 inh = ABHD5-PLIN5 protein interaction inhibition | Q00G26+Q8WTS1 | AID 602281 | 360,000 tested, 0.78% active | inhibition, % at 4 µM | Split G. princeps luciferase complementation, luminescence, 4 h;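 active = inhibition above the mean inhibition across every tested compound plus 3 SD, cut at about 22% in these data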;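 also: 0% = DMSO only wells and the 100% control is not disclosed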
# Target sequence (Q00G26 whole entry, looked up): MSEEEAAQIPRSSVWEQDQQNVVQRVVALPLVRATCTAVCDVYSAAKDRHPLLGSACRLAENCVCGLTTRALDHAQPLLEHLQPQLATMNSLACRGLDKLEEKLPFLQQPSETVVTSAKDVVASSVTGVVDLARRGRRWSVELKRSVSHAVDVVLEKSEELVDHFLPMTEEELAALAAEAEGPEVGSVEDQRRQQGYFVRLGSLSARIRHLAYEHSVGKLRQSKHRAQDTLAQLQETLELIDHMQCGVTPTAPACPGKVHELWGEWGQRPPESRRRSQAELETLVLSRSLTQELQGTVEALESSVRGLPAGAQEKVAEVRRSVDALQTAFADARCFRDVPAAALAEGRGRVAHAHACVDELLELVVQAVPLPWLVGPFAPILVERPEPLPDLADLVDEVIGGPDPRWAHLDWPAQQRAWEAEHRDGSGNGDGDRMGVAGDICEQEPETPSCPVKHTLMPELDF
# Target sequence (Q8WTS1 whole entry, looked up): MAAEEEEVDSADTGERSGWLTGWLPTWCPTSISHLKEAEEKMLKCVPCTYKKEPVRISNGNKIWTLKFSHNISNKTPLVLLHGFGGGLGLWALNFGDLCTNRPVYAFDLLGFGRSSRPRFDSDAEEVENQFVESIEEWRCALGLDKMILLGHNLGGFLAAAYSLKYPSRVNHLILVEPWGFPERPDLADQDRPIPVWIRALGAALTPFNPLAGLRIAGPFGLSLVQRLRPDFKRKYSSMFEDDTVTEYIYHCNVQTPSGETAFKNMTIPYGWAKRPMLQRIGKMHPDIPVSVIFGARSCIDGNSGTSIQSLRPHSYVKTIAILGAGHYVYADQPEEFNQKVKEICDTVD
# Rad51 HR inh = Rad51 (human) homologous recombination inhibition | hRad51 DNA strand exchange, fluorescence dequenching | inhibition, % at 10 µM | 200,000 tested, 0.085% active;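 active = inhibition above 40% at the single screening dose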;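 also: 0% = DMSO control wells and 100% = blanks with heterologous ssDNA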
#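 Material: Human Rad51 nucleoprotein filaments preassembled on unlabelled ssDNA | Also added: Labelled 47-mer dsDNA for strand exchange | Dosing: Single dose, 10 µM final compound | Schedule: 30-min compound preincubation and 15-min exchange, both room temperature | Technique: Fluorescence dequenching at 485/520 nm | Measure: Percent inhibition relative to plate controls and blanks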
# TAG inh = triacylglycerol accumulation inhibition; H9c2 cells, Nile Red lipid (TAG) fluorescence; cells loaded with 200 µM oleic acid; inhibition, % at 12.5 µM; 230,000 tested, 0.66% active; AID 651582;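 active = pattern-corrected inhibition of lipid staining of at least 50% with the nuclear-stain viability signal not falling by more than 50%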;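 also: 0% = DMSO wells and 100% = triacsin C control wells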
# ABHD5-PLIN5 conf = ABHD5-PLIN5 interaction inhibition, confirmed. shares compounds with ABHD5-PLIN5 inh. biochemical ABHD5-PLIN5 interaction, luminescence. 2,200 tested, 67% active. inhibition, % at 4 µM. AID 651612; in the data active = inhibition above about 23%;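 also: 0% = DMSO vehicle wells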
# HNF4 split-luc = active in HNF4 split-luciferase counter-screen for ABHD5-PLIN5 inhibitors; shares compounds with ABHD5-PLIN5 inh; HNF4 dimerization, luminescence, biochemical; inhibition, % at 4 µM; 2,200 tested, 77% active;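 active = mean inhibition across replicate wells exceeding the computed hit threshold, cut at about 13% in these data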;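 also: light from luciferase halves that rejoin when HNF4 fusion proteins dimerize; 0% = DMSO only wells and the 100% control is not given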
# An asterisk follows results filed as active; · = not tested or not shown.
SMILES,HIF act,GAA850 FXN act,Hsp70 act,ABHD5-PLIN5 inh,Rad51 HR inh,TAG inh,ABHD5-PLIN5 conf,HNF4 split-luc
O=C(NCc1ccccc1)C(c1ccc(C(F)(F)F)cc1)n1c(=O)c(-c2ccco2)nc2ccccc21 (stereo unspecified),·,·,·,74*,·,·,95*,44*
O=C(/C=C/c1ccc(Br)cc1)c1ccco1,1,4,0,79*,-7,·,99*,99*
Cc1ccc(Nc2cc(C)nn2-c2nc(C)cc(C)n2)cc1,0,0,1,7,-1,-24,·,·
CC1=C(C)CS(=O)N(S(=O)(=O)c2ccc(Cl)cc2)C1 (stereo unspecified),1,0,0,80*,6,·,93*,109*
C/C(=C\c1ccc(N)cc1)c1nc2ccccc2[nH]1,2,3,·,-2,·,·,·,·
C=CCn1c(SCC(=O)N2CCCC2)nc2scc(-c3cccs3)c2c1=O,0,3,0,-2,·,·,·,·
O=C(C[C@H]1C[C@H](C(=O)N2CCOCC2)[C@@]2(CCC3CCCC3)c3[nH]c4cc(-c5ccco5)ccc4c3CCN2C1=O)NCc1cccc(C(F)(F)F)c1,·,1,·,23*,·,39,8,2
Cc1cccn2c(=O)c3cc(C(=O)NCc4ccco4)c(=N)n(CCc4ccccc4)c3nc12,·,-1,·,16,-20,42,·,·
CSc1nc(O)c(C(c2ccc(O)cc2)c2c(O)nc(SC)[nH]c2=O)c(=O)[nH]1,1,0,·,50*,·,-8,83*,81*
C=CCn1c(SCC(=O)N2CCOCC2)nc2scc(-c3ccco3)c2c1=O,0,2,0,33*,1,·,23*,49*
O=C(O)c1ccc(N/N=C/C2=Cc3ccccc3OC2)cc1,3,6,·,6,7,-11,·,·
O=C(CC(=O)c1ccccc1)Nc1ccccc1C(F)(F)F,2,1,·,-11,·,·,·,·
O=C(Cc1ccccc1)NC(NCCc1ccccc1)C(Cl)(Cl)Cl (stereo unspecified),0,-1,0,-11,2,0,·,·
N#Cc1ccc(COC(=O)CN2C(=O)NC3(CCCC3)C2=O)cc1,·,1,·,2,·,-4,·,·
NC(CCc1ccccc1)c1csc(NC(=O)NCCc2ccccc2)n1 (stereo unspecified),·,2,·,11,·,45,·,·
CSc1nnc(NC(=O)c2nc(S(=O)(=O)Cc3ccccc3)ncc2Cl)s1,-2,-3,·,23*,·,·,69*,42*
Cc1cccc(-n2ncc3c(=O)[nH]c(SCC(=O)NCCC4=CCCCC4)nc32)c1,·,-2,·,1,·,-22,·,·
C=CC(=O)N1c2ccccc2Sc2ccc(NC(=O)OCC)cc21,1,0,0,30*,2,·,62*,29*
CCCCCNC(=O)C(c1ccccc1F)n1c(=O)c(-c2ccco2)nc2ccccc21 (stereo unspecified),·,·,·,96*,·,·,57*,4
Cn1c(N=Nc2ccc(N3CCOCC3)cc2)[n+](C)c2ccccc21,1,1,0,24*,17,51*,21,39*
COc1ccc(-c2cc(C(=O)NCC3CCCCC3)[nH]n2)c(C)c1,·,2,·,-8,·,12,·,·
C=CCn1c(SCC(C)=O)nc2scc(-c3ccco3)c2c1=O,0,1,·,34*,·,·,54*,85*
CCC(c1nnnn1-c1ccc2c(c1)OCCO2)N1CCN(c2ccc(C)cc2)CC1 (stereo unspecified),·,·,·,-7,·,·,·,·
COc1ccc(CN=C2Nc3ccccc3CS2)cc1,1,7,0,37*,3,·,3,3
O=C(CCN1C(=O)NC2(CCCC2)C1=O)Nc1ccc(-c2nc3ccccc3s2)cc1,·,-1,·,-1,·,2,·,·
SMILES,HIF act,GAA850 FXN act,Hsp70 act,ABHD5-PLIN5 inh,Rad51 HR inh,TAG inh,ABHD5-PLIN5 conf,HNF4 split-luc
NNC(=O)CSc1cccc2cccnc12,0,1,0,2,·,·,·,·
CCOC(=O)/C=C1\CN(C(C)c2ccccc2)S(=O)(=O)c2ccccc21 (stereo unspecified),1,1,·,59*,·,-10,7,4
CCN(CC)CCC(c1ccc(N(C)C)cc1)c1c(OC)cc(OC)c2ccc(=O)oc12 (stereo unspecified),-1,0,·,1,-2,24,·,·
Cc1ccc(/C=C/C(=O)N2CC(C)CC(C)C2)o1 (stereo unspecified),1,5,0,28*,10,-9,23*,36*
O=C(Nc1ccc2c(c1)OCCO2)c1cc(F)c(F)cc1Cl,2,4,·,24*,·,5,2,-1
O=C(N/N=C/c1cccnc1)C(O)c1ccccc1 (stereo unspecified),0,1,0,3,-5,·,·,·
Cc1nsc(Nc2ccccc2)c1C#N,0,0,0,-5,12,-1,·,·
O=C(NCc1cccnc1)/C(=C/c1ccc(-c2cccc(Cl)c2)o1)S(=O)(=O)c1ccccc1,5,0,0,48*,-6,18,40*,39*
CCOC(=O)c1c(NC(=O)c2cccs2)sc(C(=O)N(C)C)c1C,-3,-1,0,0,6,30,·,·
COCCNC(=O)/C(C#N)=C/C=C/c1ccccc1,0,-1,0,27*,-6,-3,17,18*
Cc1ccc(C)c(-n2sc3ccc(F)cc3c2=O)c1,·,-4,·,100*,·,46,76*,114*
COc1ccc2oc(=O)c(C(=O)NCc3ccco3)cc2c1,1,0,0,34*,-264,1,6,9
O=C(O)c1ccccc1NC(c1ccccc1)c1ccc2cccnc2c1O (stereo unspecified),·,-1,·,17,·,0,·,·
CCOC(=O)C1=CCN(S(=O)(=O)c2ccccc2Br)C1c1ccc(Cl)c(Cl)c1 (stereo unspecified),·,·,·,-9,·,·,·,·
O=C(O)/C=C/C(=O)c1c(-c2ccccc2)[nH]c2ccccc12,0,-2,·,62*,·,·,96*,94*
COc1cccc(/C=N/NC(=O)CSc2nnc(C)n2-c2ccccc2)c1O,1,-2,0,2,·,-3,·,·
CCOC(=O)/C=C1\CN(CCC(C)C)S(=O)(=O)c2ccccc21,0,2,·,5,·,·,·,·
CC1=CC(C)(C)Nc2ccc(OC(=O)c3cccnc3)cc21,-1,7,0,78*,6,·,97*,72*
COc1ccc(OC)c2sc(Cl)nc12,0,3,0,109*,·,1,3,1
COc1cc(C(C)=O)ccc1OCc1cn(CC(=O)c2ccc(O)cc2)nn1,·,2,·,25*,·,-12,53*,31*
COC(C/C=C/C(=O)[C@H](C)OCc1ccccc1)OC,3,-6,·,30*,-8,-4,55*,55*
